Results published in ChEMBL document CHEMBL4145672, “Structural Characterization of Terpenoids from Abies holophylla Using Computational and Statistical Methods and Their Biological Activities” (J Nat Prod, 2018).
pIC50: −log10 of the molar value.

Legend:
[1] = Cytotoxicity against mouse BV2 cells assessed as cell viability at 20 uM measured after 24 hrs by MTT assay relative to control; assay type: cell-based, BV-2; conditions: read-out: Activity
Procedure, shortened: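 BV2 cells under the NO assay conditions (LPS 100 ng/mL, 24 h) were given 20 μM of each compound, with some data collected at 5 μM. Viability was measured by MTT and expressed as percent. Values are means ± SD of three independent experiments.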

C6 [2] = assay: Neuroprotective activity in rat C6 cells assessed as induction of nerve growth factor secretion at 20 uM measured after 24 hrs by ELISA relative to control; assay type: functional
Procedure, shortened: (§1)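 Rat C6 glioma cells were seeded at 1 × 10^5 cells/well. After 24 h they were switched to serum-free DMEM and treated with compound (20 μM, some at 5 μM) for 24 h. NGF secreted into the conditioned medium was quantified by ELISA and expressed as percent of untreated control (100%). Values are means ± SD of three independent experiments.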

[3] = Cytotoxicity against rat C6 cells assessed as cell viability at 20 uM measured after 24 hrs by MTT assay relative to control; assay type: cell-based; conditions: read-out: Activity
Procedure, shortened: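 Rat C6 glioma cells were seeded at 1 × 10^5 cells/well. After 24 h they were switched to serum-free DMEM containing 20 μM compound for another 24 h. Viability was determined by MTT as percent of untreated control, some data at 5 μM. Values are means ± SD of three independent experiments.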

BV-2 = assay: Antiinflammatory activity in mouse BV2 cells assessed as inhibition of LPS-induced nitric oxide production measured after 24 hrs by Griess assay; assay type: functional, cell-based; conditions: BV-2, 24 h
Procedure, shortened: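 Murine microglial BV2 cells were seeded at 4 × 10^4 cells/well and exposed to a range of compound concentrations. LPS (100 ng/mL) was added and cells were incubated 24 h. Nitrite in the medium was reacted 10 min with Griess reagent (0.1% N-1-naphthylethylenediamine dihydrochloride, 1% sulfanilamide in 5% phosphoric acid), read at 570 nm and quantified against a sodium nitrite standard curve. IC50 values are reported.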

SK-MEL-2 = assay: Cytotoxicity against human SK-MEL-2 cells assessed as cell growth inhibition measured after 48 hrs by sulforhodamine B assay; assay type: functional, cell-based; conditions: SK-MEL-2, 48 h
Procedure, shortened: (§2)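 The SRB assay was run on ATCC-derived human tumor lines maintained at the Korea Research Institute of Chemical Technology. Read-out was cell growth. IC50 is the concentration giving 50% growth inhibition. Cisplatin served as positive control.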

HCT-15 = assay: Cytotoxicity against human HCT15 cells assessed as cell growth inhibition measured after 48 hrs by sulforhodamine B assay; assay type: functional, cell-based; conditions: HCT-15, 48 h; procedure, shortened: as §2
SK-OV-3 = assay: Cytotoxicity against human SKOV3 cells assessed as cell growth inhibition measured after 48 hrs by sulforhodamine B assay; assay type: functional, cell-based; conditions: SK-OV-3, 48 h; procedure, shortened: as §2
A549 = assay: Cytotoxicity against human A549 cells assessed as cell growth inhibition measured after 48 hrs by sulforhodamine B assay; assay type: functional, cell-based; conditions: A549, 48 h; procedure, shortened: as §2
[4] = Cytotoxicity against rat C6 cells assessed as cell viability at 5 uM measured after 24 hrs by MTT assay relative to control; assay type: cell-based; conditions: read-out: Activity
Procedure, shortened: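 C6 glioma cells were seeded at 1 × 10^5 cells/well, grown 24 h, then switched to serum-free DMEM with compound (5 μM here) for another 24 h. Viability was read by MTT as % of untreated cells. Values are means ± SD of three independent experiments.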

C6 [5] = assay: Neuroprotective activity in rat C6 cells assessed as induction of nerve growth factor secretion at 5 uM measured after 24 hrs by ELISA relative to control; assay type: functional; procedure, shortened: as §1
[6] = Cytotoxicity against mouse BV2 cells assessed as cell viability at 5 uM measured after 24 hrs by MTT assay relative to control; assay type: cell-based, BV-2; conditions: read-out: Activity
Procedure, shortened: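 BV2 murine microglia were seeded at 4 × 10^4 cells/well, exposed to compound (5 μM here), and stimulated with LPS 100 ng/mL for 24 h. Viability was read by MTT and expressed as % of control. Values are means ± SD of three independent experiments.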

SMILES	viability at 24 h, 20 µM [1]	Activity (C6 [2])	viability at 24 h, 20 µM [3]	pIC50 (BV-2)	pIC50 (SK-MEL-2)	pIC50 (HCT-15)	pIC50 (SK-OV-3)	pIC50 (A549)	viability at 24 h, 5 µM [4]	Activity (C6 [5])	viability at 24 h, 5 µM [6]
C/C(=C\CO)[C@@H](O)C[C@@H]1[C@@]2(C)CCCC(C)(C)[C@@H]2CC[C@@]1(C)O	122%	125.7%	99.8%	4.71							
C/C(=C\C(=O)C[C@@H](C)[C@H]1CC[C@@]2(C)C3=CC[C@H]4C(C)(C)C(=O)CC[C@]4(C)[C@@H]3CC[C@]12C)C(=O)O	19.4%	153.9%	62.2%	4.98	5.49	< 5.00	5.11	5.06			
CC1=CC(O)(C[C@@H](C)[C@]2(C)CC=C3C4=CC[C@H]5C(C)(C)[C@H](O)CC[C@]5(C)[C@@H]4CC[C@]32C)OC1=O (stereo not given in full)	9.7%	121.7%	56.7%	5.40	5.38	< 5.00	< 5.00	< 5.00	108%	158.1%	154%
C[C@@H]1C[C@]2(C[C@@H](C)[C@]3(CC[C@@]4(C)[C@@H]5CC[C@H]6C(C)(C)[C@H](O)CC[C@@]67C[C@@]57CC[C@@]43C)O2)OC1=O		149.3%	107%		5.07	< 5.00	< 5.00	< 5.00			
CNC(=N)NCCC[C@H](N)C(=O)O [TILARGININE]	105%										
C=C(C)[C@@H]1CC=C2[C@@H](CC[C@]3(C)[C@@H]([C@H](C)C[C@@H]4C[C@@H](C)C(=O)O4)CC[C@@]23C)[C@@]1(C)CCC(=O)OC	123%			4.76	5.26	5.09	< 5.00	< 5.00			
C=C[C@@](C)(O)[C@H]1C[C@@H]2[C@@]3(C)CCCC(C)(C)[C@@H]3CC[C@@]2(C)O1	118%			4.37							
C=C[C@@]1(C)C=C2CC[C@@H]3[C@](C)(CCC[C@@]3(C)C(=O)O)[C@H]2CC1 [PIMARIC ACID]	117%			4.87							
C/C(=C\CO)[C@H](O)C[C@@H]1[C@@]2(C)CCCC(C)(C)[C@@H]2CC[C@@]1(C)O		127.9%	104%								
C=C(C)[C@@H]1CC=C2[C@@H](CC=C3[C@@]2(C)CC[C@@]3(C)[C@H](C)C[C@@H]2C[C@@H](C)C(=O)O2)[C@@]1(C)CCC(=O)OC	86.8%			4.40	5.77	5.64	5.21	5.62			
C=C(C)[C@@H]1C=CC2=C3CC[C@@](C)([C@H](C)CC(=O)C[C@@H](C)C(=O)O)[C@]3(C)CC[C@H]2[C@@]1(C)CCC(=O)O		146.1%	110%								
C/C(=C\CC[C@@H](C)[C@H]1CC[C@@]2(C)[C@@H]3CC[C@H]4C(C)(C)C(=O)CC[C@@]45C[C@@]35CC[C@]12C)C(=O)O [MANGIFERONIC ACID]	21%			5.05							
CC1(C)CCC[C@]2(C)[C@H]3CC(=O)O[C@]3(C)CC[C@@H]12	131%			4.69							
C/C(=C\[C@H](O)C[C@@H](C)[C@H]1CC[C@@]2(C)C3=CC[C@H]4C(C)(C)C(=O)CC[C@]4(C)[C@@H]3CC[C@]12C)C(=O)O	125%	140.9%	111%	4.53	5.06	< 5.00	< 5.00	< 5.00			
CC1=CC(O)(C[C@@H](C)[C@H]2CC[C@@]3(C)C4=CC[C@H]5C(C)(C)C(=O)CC[C@]5(C)[C@@H]4CC[C@]23C)OC1=O (stereo not given in full)	15.9%			4.99	5.39	< 5.00	< 5.00	5.03			
CC1(C)O[C@H]2C[C@H]3C(=C[C@]21O)CC[C@@H]1[C@]3(C)CCC[C@@]1(C)C(=O)O		136.9%	99%								
C=C(CC(=O)C[C@@H](C)[C@H]1CC[C@@]2(C)C3=CC[C@H]4C(C)(C)C(=O)CC[C@]4(C)[C@@H]3CC[C@]12C)C(=O)O	125%	178.9%	98.5%	4.82							
C/C(=C\C(=O)C[C@@H](C)[C@@H]1CC=C2C3=CC[C@H]4C(C)(C)[C@H](O)CC[C@]4(C)[C@@H]3CC[C@]21C)C(=O)O	9.9%	156%	85.7%	4.99	5.14	< 5.00	< 5.00	< 5.00			
CCCCC/C=C/C(=O)CCc1ccc(O)c(OC)c1 [SHOGAOL]		158.2%	110%								
CC(=O)/C=C/C1[C@](C)(O)CC[C@H]2C(C)(C)CCC[C@]12C (stereo not given in full)	114%			5.01							
C/C(=C\CC[C@@H](C)[C@H]1CC[C@@]2(C)[C@@H]3CC[C@H]4C(C)(C)[C@@H](O)CC[C@@]45C[C@@]35CC[C@]12C)C(=O)O [MANGIFEROLIC ACID]	35.2%	128.6%	79.3%	4.89							
C=C(C)[C@@H]1CC=C2[C@@H](CC[C@]23C(=C)CC[C@@]3(C)[C@H](C)CC(=O)/C=C(\C)C(=O)O)[C@@]1(C)CCC(=O)O	136%	195.1%	104%	4.72							
C=C[C@@]1(C)O[C@]2(C)CC[C@H]3C(C)(C)CCC[C@]3(C)[C@H]2C[C@H]1O	112%			4.60							
C=C(CC(=O)C[C@@H](C)[C@]1(C)CCC(=C)[C@]12CC[C@@H]1C2=CC[C@@H](C(=C)C)[C@]1(C)CCC(=O)O)C(=O)O		173.3%	112%								
C[C@]12CCC[C@@](C)(C(=O)O)[C@@H]1CCC1=CC(=O)CC[C@@H]12	124%			4.74							
